In brackets after ≈: the same amount, converted by molar mass.
Experiments:
Type in all cases: functional
[1] = system: Candida albicans; test: Tested for in vitro antifungal activity against Candida albicans SANK51486 in the presence of horse serum (20%)
Summary of the method: (§1)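 RPMI1640 medium buffered at pH 7.0, with 20% horse serum added for the incubation. Microplates incubated at 35 °C. MIC is the lowest concentration giving 80% inhibition of fungal growth.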

[2] = system: Candida tropicalis; test: Tested for in vitro antifungal activity against Candida tropicalis ATCC750
Summary of the method: (§2)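 Microplate growth assay in RPMI1640 medium buffered at pH 7.0, incubated at 35 °C. MIC is the lowest test-compound concentration that inhibits fungal growth by 80%.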

[3] = system: Candida albicans; test: Tested for in vitro antifungal activity against Candida albicans SANK51486; summary of the method: as §2
[4] = system: Candida parapsilosis; test: Tested for in vitro antifungal activity against Candida parapsilosis ATCC 90018; details: Lodderomyces parapsilosis; summary of the method: as §2
[5] = system: Candida albicans; test: Tested for in vitro antifungal activity against Candida albicans ATCC 64550; summary of the method: as §2
[6] = system: Candida albicans; test: Tested for in vitro antifungal activity against Candida albicans ATCC 24433; summary of the method: as §2
[7] = system: Cryptococcus neoformans; test: Tested for in vitro antifungal activity against Cryptococcus neoformans TIMM1855
Summary of the method: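 Yeast grown in microplates in yeast nitrogen base buffered at pH 7.0, incubated at 35 °C. MIC is the lowest concentration inhibiting growth by 80%.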

[8] = system: Candida albicans; test: Tested for in vitro antifungal activity against Candida albicans TIMM3164; summary of the method: as §2
[9] = system: Aspergillus fumigatus; test: Tested for in vitro antifungal activity against Aspergillus fumigatus ATCC 26430
Summary of the method: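 Mould grown in microplates in RPMI1640 buffered at pH 7.0, incubated at 30 °C. MIC is the lowest test-compound concentration that inhibits growth by 80%.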

[10] = system: Candida albicans; test: Tested for in vitro antifungal activity against Candida albicans ATCC 24433 in the presence of horse serum (20%); summary of the method: as §1
[11] = system: Nakaseomyces glabratus; test: Tested for in vitro antifungal activity against Candida glabrata ATCC 90030; summary of the method: as §2

Work on C=C(Br)CN1C[C@H](OCC23C[C@@H]4[C@H](C)CC[C@H]4C4(C=O)CC2C=C(C(C)C)C34C(=O)O)O[C@H](C)[C@@H](OC)C1 (stereo not given in full) yielded an MIC [1] of 0.5 µg/mL, an MIC [2] of 0.125 µg/mL (≈ 0.21 µM) and an MIC [3] of 0.016 µg/mL (≈ 0.0269 µM). For the same compound, the MIC [4] was > 16 µg/mL, the MIC [5] was 0.031 µg/mL (≈ 0.0521 µM) and the MIC [6] was 0.031 µg/mL (≈ 0.0521 µM). For the same compound, the MIC [7] was 0.25 µg/mL (≈ 0.42 µM), the MIC [8] was 0.031 µg/mL (≈ 0.0521 µM) and the MIC [9] was > 16 µg/mL. The MIC [10] was 1 µg/mL and the MIC [11] was 0.25 µg/mL (≈ 0.42 µM).

With COc1cccc(CN2C[C@H](OCC34C[C@@H]5[C@H](C)CC[C@H]5C5(C=O)CC3C=C(C(C)C)C45C(=O)O)O[C@H](C)[C@@H](OC)C2)c1 (stereo not given in full) the MIC [1] was 2 µg/mL, the MIC [2] was 0.5 µg/mL (≈ 0.839 µM) and the MIC [3] was ≤ 0.031 µg/mL. For the same compound, the MIC [4] was > 16 µg/mL, the MIC [5] was 0.125 µg/mL (≈ 0.21 µM) and the MIC [6] was 0.063 µg/mL (≈ 0.106 µM). For the same compound, the MIC [7] was 2 µg/mL (≈ 3.36 µM), the MIC [8] was 0.063 µg/mL (≈ 0.106 µM) and the MIC [9] was > 16 µg/mL. For the same compound, the MIC [10] was 2 µg/mL and the MIC [11] was 8 µg/mL (≈ 13.4 µM).

CO[C@H]1CN(Cc2ccc(C(F)(F)F)cc2)C[C@H](OCC23C[C@@H]4[C@H](C)CC[C@H]4C4(C=O)CC2C=C(C(C)C)C34C(=O)O)O[C@@H]1C (stereo not given in full) gave an MIC [1] of 16 µg/mL, an MIC [2] of 2 µg/mL (≈ 3.16 µM) and an MIC [3] of 0.25 µg/mL (≈ 0.394 µM). For the same compound, the MIC [4] was > 32 µg/mL, the MIC [5] was 1 µg/mL (≈ 1.58 µM) and the MIC [6] was 0.5 µg/mL (≈ 0.789 µM). For the same compound, the MIC [7] was > 32 µg/mL, the MIC [8] was 0.5 µg/mL (≈ 0.789 µM) and the MIC [9] was > 32 µg/mL. It also gave an MIC [10] of 32 µg/mL and an MIC [11] of 8 µg/mL (≈ 12.6 µM).

In the case of CO[C@H]1CN(Cc2ccc(Cl)cc2)C[C@H](OCC23C[C@@H]4[C@H](C)CC[C@H]4C4(C=O)CC2C=C(C(C)C)C34C(=O)O)O[C@@H]1C (stereo not given in full), the MIC [1] is reported as 4 µg/mL, the MIC [2] is reported as 0.5 µg/mL (≈ 0.833 µM) and the MIC [3] is reported as ≤ 0.063 µg/mL. The MIC [4] was > 32 µg/mL, the MIC [5] was ≤ 0.063 µg/mL and the MIC [6] was ≤ 0.063 µg/mL. For the same compound, the MIC [7] was 4 µg/mL (≈ 6.66 µM), the MIC [8] was ≤ 0.063 µg/mL and the MIC [9] was > 32 µg/mL. It also gave an MIC [10] of 8 µg/mL and an MIC [11] of 1 µg/mL (≈ 1.67 µM).

Work on C=C(Cl)CN1C[C@H](OCC23C[C@@H]4[C@H](C)CC[C@H]4C4(C=O)CC2C=C(C(C)C)C34C(=O)O)O[C@H](C)[C@@H](OC)C1 (stereo not given in full) yielded an MIC [1] of 0.5 µg/mL, an MIC [2] of 0.25 µg/mL (≈ 0.454 µM) and an MIC [3] of 0.016 µg/mL (≈ 0.0291 µM). For the same compound, the MIC [4] was 16 µg/mL (≈ 29.1 µM), the MIC [5] was 0.031 µg/mL (≈ 0.0563 µM) and the MIC [6] was 0.031 µg/mL (≈ 0.0563 µM). For the same compound, the MIC [7] was 0.125 µg/mL (≈ 0.227 µM), the MIC [8] was 0.031 µg/mL (≈ 0.0563 µM) and the MIC [9] was > 16 µg/mL. It also gave an MIC [10] of 0.5 µg/mL and an MIC [11] of 0.125 µg/mL (≈ 0.227 µM).

Compound C=C(Cl)CN1C[C@H](OCC23C[C@@H]4[C@H](C)CC[C@H]4C4(C=O)CC2C=C(C(C)C)C34C(=O)O)O[C@H](C)C1 (stereo not given in full) has an MIC [1] of 0.25 µg/mL, an MIC [2] of 0.125 µg/mL (≈ 0.247 µM) and an MIC [3] of 0.016 µg/mL (≈ 0.0316 µM). It also gave an MIC [4] of 8 µg/mL (≈ 15.8 µM), an MIC [5] of 0.031 µg/mL (≈ 0.0613 µM) and an MIC [6] of 0.031 µg/mL (≈ 0.0613 µM). The MIC [7] was 16 µg/mL (≈ 31.6 µM), the MIC [8] was 0.031 µg/mL (≈ 0.0613 µM) and the MIC [9] was > 16 µg/mL. It also gave an MIC [10] of 0.5 µg/mL and an MIC [11] of 0.125 µg/mL (≈ 0.247 µM).

With C=C(CF)CN1C[C@H](OCC23C[C@@H]4[C@H](C)CC[C@H]4C4(C=O)CC2C=C(C(C)C)C34C(=O)O)O[C@H](C)[C@@H](OC)C1 (stereo not given in full) the MIC [1] was 0.5 µg/mL, the MIC [2] was 0.25 µg/mL (≈ 0.456 µM) and the MIC [3] was ≤ 0.031 µg/mL. For the same compound, the MIC [4] was > 16 µg/mL, the MIC [5] was ≤ 0.031 µg/mL and the MIC [6] was ≤ 0.031 µg/mL. The MIC [7] was 0.25 µg/mL (≈ 0.456 µM), the MIC [8] was ≤ 0.031 µg/mL and the MIC [9] was > 16 µg/mL. For the same compound, the MIC [10] was 0.5 µg/mL and the MIC [11] was 0.5 µg/mL (≈ 0.913 µM).

In the case of CO[C@H]1CN(CC2=CCCCC2)C[C@H](OCC23C[C@@H]4[C@H](C)CC[C@H]4C4(C=O)CC2C=C(C(C)C)C34C(=O)O)O[C@@H]1C (stereo not given in full), the MIC [1] is reported as 4 µg/mL, the MIC [2] is reported as 1 µg/mL (≈ 1.76 µM) and the MIC [3] is reported as 0.063 µg/mL (≈ 0.111 µM). For the same compound, the MIC [4] was > 16 µg/mL, the MIC [5] was 0.125 µg/mL (≈ 0.219 µM) and the MIC [6] was 0.125 µg/mL (≈ 0.219 µM). The MIC [7] was 8 µg/mL (≈ 14 µM), the MIC [8] was 0.125 µg/mL (≈ 0.219 µM) and the MIC [9] was > 16 µg/mL. The MIC [10] was 8 µg/mL and the MIC [11] was 4 µg/mL (≈ 7.02 µM).

C=CCN1C[C@H](OCC23C[C@@H]4[C@H](C)CC[C@H]4C4(C=O)CC2C=C(C(C)C)C34C(=O)O)O[C@H](C)[C@@H](OC)C1 (stereo not given in full) showed an MIC [1] of 0.25 µg/mL, an MIC [2] of 0.5 µg/mL (≈ 0.97 µM) and an MIC [3] of 0.031 µg/mL (≈ 0.0601 µM). For the same compound, the MIC [4] was > 16 µg/mL, the MIC [5] was 0.063 µg/mL (≈ 0.122 µM) and the MIC [6] was 0.063 µg/mL (≈ 0.122 µM). The MIC [7] was > 16 µg/mL, the MIC [8] was 0.063 µg/mL (≈ 0.122 µM) and the MIC [9] was > 16 µg/mL. It also gave an MIC [10] of 0.25 µg/mL and an MIC [11] of 0.25 µg/mL (≈ 0.485 µM).

With C=CCCN1C[C@H](OCC23C[C@@H]4[C@H](C)CC[C@H]4C4(C=O)CC2C=C(C(C)C)C34C(=O)O)O[C@H](C)[C@@H](OC)C1 (stereo not given in full) the MIC [2] was 1 µg/mL (≈ 1.89 µM), the MIC [3] was 0.063 µg/mL (≈ 0.119 µM) and the MIC [4] was > 16 µg/mL. For the same compound, the MIC [5] was 0.25 µg/mL (≈ 0.472 µM), the MIC [6] was 0.125 µg/mL (≈ 0.236 µM) and the MIC [7] was > 16 µg/mL. The MIC [8] was 0.125 µg/mL (≈ 0.236 µM), the MIC [9] was > 16 µg/mL and the MIC [11] was 4 µg/mL (≈ 7.55 µM).

In the case of OC(Cn1cncn1)(Cn1cncn1)c1ccc(F)cc1F [FLUCONAZOLE], the MIC [5] is reported as 4 µg/mL (≈ 13.1 µM) and the MIC [8] is reported as 4 µg/mL (≈ 13.1 µM).

Source: ChEMBL document CHEMBL1135162, “Synthesis and evaluation of N-substituted 1,4-oxazepanyl Sordaricins as selective fungal EF-2 inhibitors” (2002)
